Assay outcomes as filed in PubChem.
OX1R antag-1: OX1R (HCRTR1) antagonists, primary screen, fluorescence, CHO/OX1R cells, Fluo-8 calcium, orexin A | actives 0.43% (n = 330,000) | inhibition, % at 5 µM | AID 434989, 2010 | Fluo-8 calcium fluorescence | Orexin/Hypocretin receptor type 1 (Homo sapiens), O43613;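 active = inhibition above its plate's threshold, mean inhibition of all tested compounds on the plate plus 3 SD, cut at about 37% in these data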;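 note: 0% = orexin A challenge wells and 100% = SB-334867-A antagonist wells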
CHO parental Ca: ATP-evoked calcium signal inhibitors, parental CHO, primary screen, counter-screen for OX1R antagonist project, cell-based, fluorescence, Fluo-8 calcium dye; parental CHO-K1, ATP-induced calcium, Fluo-8 fluorescence; inhibition, % at 5.6 µM; actives 0.63% (n = 330,000);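 active = inhibition above that plate's mean sample inhibition plus 3 SD, cut at about 26% in these data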;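 note: 0% = ATP-challenged DMSO wells and 100% = DMSO wells without ATP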
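test system = CHO parental line | reagent = ATP stimulus | measured by = intracellular calcium via Fluo-8 no-wash fluorescent dye | control set = ATP and no-ATP DMSO wells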
GPR7 antagonist: GPR7 receptor antagonists, primary screen, cell-based, fluorescence, single concentration; Neuropeptides B/W receptor type 1 (Homo sapiens), P48145; GPR7-expressing cells, fluorescence antagonist assay; inhibition, % at 4.4 µM; actives 1.1% (n = 290,000); in the data active = inhibition above about 16%, passing the limit was not always enough;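 note: cells stimulated with the agonist NPW; 0% = agonist with vehicle and 100% = vehicle without agonist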
GalR3 antagonist: GalR3 antagonists in HEK293 cells, primary screen, cell-based, fluorescence readout; Galanin receptor type 3 (Homo sapiens), O60755; HEK293 GalR3-CNG cAMP membrane potential fluorescence; galR3 body fused to GalR1 C-terminus; inhibition, % at 3 µM; actives 0.44% (n = 360,000); AID 651719, 2012;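 active = inhibition above the screen-wide average plus 3 SD, cut at about 13% in these data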;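 note: forskolin and galanin both at EC90 stimulate the cells; cAMP rise reported by CNG channel membrane potential dye signal; 0% = forskolin plus galanin with DMSO and 100% = forskolin alone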
Target sequence (O60755 1-299 limits assumed): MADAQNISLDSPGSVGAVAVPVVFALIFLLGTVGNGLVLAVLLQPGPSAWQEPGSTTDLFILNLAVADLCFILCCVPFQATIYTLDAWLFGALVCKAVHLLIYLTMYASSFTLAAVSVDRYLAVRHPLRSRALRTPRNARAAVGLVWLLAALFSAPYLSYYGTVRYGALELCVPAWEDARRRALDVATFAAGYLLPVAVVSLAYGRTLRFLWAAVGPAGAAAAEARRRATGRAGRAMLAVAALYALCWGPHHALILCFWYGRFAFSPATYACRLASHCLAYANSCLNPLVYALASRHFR
OX1R antag-2: antagonists of human orexin 1 receptor (OX1R); Orexin/Hypocretin receptor type 1 (Homo sapiens), O43613; OX1R-expressing cells, FRET antagonist read-out; inhibition, % at 6.6 µM; actives 1.8% (n = 330,000); AID 485270, 2010; in the data active = inhibition mostly above about 38%, no sharp cut-off; inactive = mostly below about 40%;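 note: 0% = agonist challenge alone and 100% = reference antagonist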
GPR7 antag conf: GPR7 receptor antagonists, confirmation, cell-based, fluorescence, single concentration | shares compounds with GPR7 antagonist | GPR7-expressing cells, calcium fluorescence antagonist mode | inhibition, % at 4.4 µM | actives 52% (n = 2,400); in the data active = inhibition above about 24%;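 note: stimulated with the GPR7 agonist NPW; 0% = agonist plus vehicle and 100% = vehicle alone without agonist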
MCHR1 antagonist: MCHR1 antagonists in cells, counter-screen for GPR7 antagonist project, cell-based, fluorescence, human; shares compounds with GPR7 antagonist; MCHR1-expressing cells, fluorescence antagonist assay; inhibition, % at 4.4 µM; actives 62% (n = 2,400); AID 2148, 2009; in the data active = inhibition above about 22%;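 note: 0% = vehicle with agonist and 100% = vehicle without agonist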
Starred values were filed as active, the others as inactive; · = no result shown. This is a sample that favours compounds with a hit; in the whole collection about 3.1% have one here.

SMILES	OX1R antag-1	CHO parental Ca	GPR7 antagonist	GalR3 antagonist	OX1R antag-2	GPR7 antag conf	MCHR1 antagonist
Cc1cc(Cl)ccc1NNC(=O)c1cccs1	-5	-14	23*	-2	1	1	3
O=C(NCC1CCCN1S(=O)(=O)c1cccs1)C(=O)Nc1ccccc1 (centres undefined)	-14	-11	·	-4	20	·	·
CCS(=O)(=O)c1ncc(Cl)c(C(=O)Nc2ccc(S(=O)(=O)N(C)c3ccccc3)cc2)n1	51*	52*	61*	-10	46*	96*	98*
CC1=C(C(=O)N(C)C)CC(CC(=O)NCCCCc2ccccc2)C(=O)N1Cc1ccc(F)cc1 (centres undefined)	·	·	·	-6	·	·	·
COn1c(-c2ccccc2)nc2ccc(Cl)cc21	-28	-15	-6	-2	19	·	·
N#Cc1nc(COc2ccccc2)oc1N1CCN(Cc2ccccc2)CC1	-26	-12	26*	-6	16	33*	52*
C=C(CCC(=O)c1ccccc1)C(=O)c1ccccc1	4	-3	46*	-6	13	86*	78*
CCOC(=O)N1CCC(N(C(=O)Nc2cccc(OC)c2)C(C)CC)CC1 (centres undefined)	5	-6	32*	-7	-2	19	-12
CC1(C)NC(=O)N(CC(=O)Nc2cc(S(=O)(=O)N3CCOCC3)ccc2N2CCOCC2)C1=O	-8	1	27*	·	21	-10	-2
O=C1CC(SC(=S)C2CCCC2=O)C(=O)N1 (centres undefined)	·	·	·	-4	·	·	·
CN(C)CCCN(C(=O)CCc1ccccc1)c1nc2ccc(Br)cc2s1	-17	1	24*	-16	8	68*	73*
CCCN(C(=O)COC(=O)CSc1ccc(C(N)=O)cc1[N+](=O)[O-])C1CCS(=O)(=O)C1 (centres undefined)	·	·	·	-3	·	·	·
CN(C)CCCN(C(=O)CCc1ccccc1)c1nc2ccc(F)cc2s1	-13	2	10	-1	16	·	·
COc1ccc(CCNCC(O)Cn2c3ccccc3c3ccccc32)cc1OC (centres undefined)	23	16	43*	-12	0	56*	74*
c1ccc(Cn2nnnc2C(c2cccs2)N2CCc3ccccc3C2)cc1 (centres undefined)	-4	-9	23*	·	5	-6	39*
Cc1ccc(OCC(=O)NNC(=O)C2CCN(c3ncnc4sc(C)c(C)c34)CC2)cc1	-35	-16	·	1	25	·	·
O=C(COC(=O)c1cc([N+](=O)[O-])ccc1N1CCOCC1)Nc1cccc(F)c1	5	4	35*	1	71*	7	24*
CCN1C(=NCc2cccc(Cl)c2)N[C@@H](c2cccc(F)c2)C(C(=O)OC)=C1C	-16	-10	33*	-11	18	58*	30*
COc1ccc(NC(=O)/C(Cl)=C(/Cl)S(=O)Cc2ccccc2Cl)cn1 (centres undefined)	·	·	40*	·	·	76*	91*
COc1cccc(-n2c(SCC(=O)NC3CC3)nc3ccccc3c2=O)c1	·	·	·	-6	·	·	·
CC(C)c1ccc(NC(=O)CCNS(=O)(=O)c2cccc3nsnc23)cc1	-4	-9	-9	-5	14	·	·
CN(C(=O)CN1C(=O)C2C3CC(C(Br)C3Br)C2C1=O)C1CCCCC1 (centres undefined)	-2	-14	23*	-8	7	39*	4
CC(C(=O)NCCCc1ccccc1)c1ccc([N+](=O)[O-])cc1 (centres undefined)	-8	1	22*	-6	7	33*	58*
O=C(Cc1ccc(-n2cccc2)cc1)N1CCN(c2ccccc2F)CC1	-20	-23	27*	-2	12	5	8
CC(=O)c1cccc(N(C(=O)c2ccccn2)C(C(=O)NC2CCCCC2)c2ccccc2)c1 (centres undefined)	-29	-23	-3	-7	21	·	·
